# Screens (PubChem)
# Compounds with a hit are over-represented: about 2.9% of the library has one in this group of screens.
# MEKK3 PB1 HTS: MEKK3-MEK5 PB1 interaction, increase or decrease; Q99759; binding response (% of control), % at 10 µM; bead-based flow cytometry, Alexa488-MEK5 binding to MEKK3; actives lie on both sides; 0 = blocked by unlabeled MEK5, 100 = vehicle; 290,000 compounds, 1.4% hits; AID 1529;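 active means binding response more than 3 SD above or below the average of its plate-row segment, actives on both sides; inconclusive means wells at one plate position flagged as instrument error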;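 further: Alexa488 bead fluorescence after subtracting the streptavidin-only scavenger bead signal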
# Target sequence (Q99759 whole entry, looked up): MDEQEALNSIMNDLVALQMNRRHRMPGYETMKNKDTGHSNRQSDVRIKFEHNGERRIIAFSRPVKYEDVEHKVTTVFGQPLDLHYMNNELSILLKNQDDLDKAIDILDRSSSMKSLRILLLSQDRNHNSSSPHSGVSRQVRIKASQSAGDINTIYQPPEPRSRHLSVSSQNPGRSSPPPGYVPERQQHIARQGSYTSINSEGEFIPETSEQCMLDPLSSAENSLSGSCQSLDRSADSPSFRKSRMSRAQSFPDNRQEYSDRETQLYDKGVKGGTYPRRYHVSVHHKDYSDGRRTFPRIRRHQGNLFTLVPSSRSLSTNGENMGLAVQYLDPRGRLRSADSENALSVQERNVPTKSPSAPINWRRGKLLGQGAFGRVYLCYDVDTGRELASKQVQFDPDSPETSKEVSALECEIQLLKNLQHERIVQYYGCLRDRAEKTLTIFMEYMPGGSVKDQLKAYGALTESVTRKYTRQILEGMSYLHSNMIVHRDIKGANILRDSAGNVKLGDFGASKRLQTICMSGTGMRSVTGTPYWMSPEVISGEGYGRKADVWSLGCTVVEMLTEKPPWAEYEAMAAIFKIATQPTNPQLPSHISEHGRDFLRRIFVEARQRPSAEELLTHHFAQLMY
# Beta2AR agonist: agonists of human beta-2 adrenergic receptor inducing internalization. response, % (test concentration not listed). 340,000 compounds, 0.43% hits. Am2.2-beta2AR cells, FAP receptor internalization, flow cytometry. P07550;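 active means response above a set limit, near 3 SD of response in nonfluorescent compounds, cut at about 42% in these data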
# Dynein cargo inh: blocks dynein driven cargo transport along microtubules | 3617.4 mouse cells, GR-EGFP nuclear translocation imaging; test concentration mostly 20 µM; stimulated with dexamethasone, 1 µM; active compounds read low | z-score, hits read low | 220,000 compounds, 0.47% hits | AID 1381;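 active means plate z-score of nuclear minus cytoplasmic receptor signal below a set negative limit, without overly bright fluorescence or cell loss, cut at about -3.5 in these data, passing the limit was not always enough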;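 further: z-score of nuclear minus cytoplasmic ring GR-EGFP intensity difference per well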
#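 Schedule: 48 h induction, then 1 h compound, then 30 min agonist, 37 °C. Buffer or medium: tetracycline-free induction medium containing charcoal-stripped FBS. Reagent: 1.0 µM final dexamethasone stimulus. Evaluation: nuclear versus cytoplasmic GR-EGFP signal, averaged per well. Signal: high-content fluorescence imaging after fixation.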
# MEKK2 WT-MEK5: raises or lowers MEK5 binding to wildtype human MEKK2 PB1 domain | 290,000 compounds, 1.1% hits | bead flow cytometry, Alexa488-MEK5 binding to MEKK2 WT; actives lie on both sides | Q9Y2U5 | binding response (% of control), % at 10 µM; in the data active means binding response below about 67% or above about 130%; inconclusive means no clear call, values can overlap the other calls; inactive means in between
# ATG4B inhibitor: ATG4B (human) cysteine protease inhibition. ATG4B cleavage of LC3-PLA2, NBD-HPC fluorescence, 1 h. inhibition, % at 8.33 µM. 340,000 compounds, 0.51% hits; in the data active means inhibition above about 40%
# MEKK2 mut-MEK5: signal of MEK5 binding to mutant human MEKK2 PB1 domain; bead flow cytometry, Alexa488-MEK5 binding to MEKK2 mutant; percent response, % at 10 µM; 290,000 compounds, 0.35% hits; in the data active means percent response above about 24%, passing the limit was not always enough
# Dynein inh conf: dynein cargo transport inhibition, confirmation; shares compounds with Dynein cargo inh; 3617.4 GR-EGFP nuclear translocation imaging, dexamethasone-induced; calls only at 20 µM; 1,000 compounds, 69% hits;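 active means inhibition of receptor movement into the nucleus at or above a set limit in both runs, with normal cell brightness and cell count; inconclusive means limit reached in only one run, brightness and count normal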;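 further: dexamethasone at 1 µM final in well for 30 min; nuclear minus cytoplasmic GR-EGFP mean intensity difference in channel 2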
# Numbers without * were called inactive; i = inactive; u = inconclusive; x = no result shown; + = active, no number.
SMILES,MEKK3 PB1 HTS,Beta2AR agonist,Dynein cargo inh,MEKK2 WT-MEK5,ATG4B inhibitor,MEKK2 mut-MEK5,Dynein inh conf
CS(=O)(=O)c1nc(-c2ccc(Br)cc2)cc(-c2ccccc2)c1C#N,101,30,-6*,96,-4,2,+
COc1ccc(CN(CCC(c2ccccc2)c2ccc(OC(C)C)cc2)C(=O)CCl)cc1OC (stereo unspecified),122,26,-6.9*,103,16,-1,+
CC(C)(C)c1cnnn1-c1ccc(C(=O)CCl)cc1,97,45*,-4.1*,95,-18,0,+
S=C(NCCc1ccccc1)NCCc1ccccc1,65,1,0.58,91,-1,-2,x
CCOC(=O)C1CCCN(C(=O)Cn2sc3nc(C)cc(C)c3c2=O)C1 (stereo unspecified),108,15,-4.1*,109,-2,11,u
Cc1cccc(NC(=O)COC(=O)c2cccc3c2C(=O)c2ccccc2C3=O)c1C,104,7,-0.9,99,32,11,x
O=c1cc(N=Nc2ccc(Cl)cc2)[nH]c(=O)[nH]1,93,51*,-4.5*,91,1,-2,+
C/C(=N\NC(=O)c1ccccc1O)C1CC1,102,-1,x,101,-2,-1,x
Cc1noc(C(F)(F)F)c1C(=O)NNC(=O)c1ccccc1,96,-7,1.4,89,17,-15,x
Cc1occc1-c1nnc(SCC(=O)N2CCc3ccccc32)o1,107,8,-4*,109,4,9,i
CCN1CC(CN(C)Cc2nc(-c3ccc(OC)c4ccccc34)oc2C)CC1=O (stereo unspecified),101,-3,-0.51,96,5,-5,x
COc1ccc(C(=O)CCN2CCN(c3ccccc3OC)CC2)cc1,97,-10,-4.4*,103,0,-3,+
Cc1cc(NC(=O)c2coc(=O)c(Br)c2)ccc1C(C)C,92,16,-5.4*,69,-1,-12,+
CCOc1ccccc1N1C(=O)CC(Sc2n[nH]c(-c3ccccc3)n2)C1=O (stereo unspecified),100,25,-4.1*,105,-9,1,+
COC(=O)c1cc(=O)n(Cc2ccco2)c(=Nc2ccc(F)c(Cl)c2)s1,110,33,-3.9*,104,-23,9,+
Cc1sc2nc(CSc3nnc(Cc4cccs4)n3C3CCCCC3)[nH]c(=O)c2c1C,101,-1,0.78,98,-3,5,x
C=CCN(CC=C)CC(=O)Nn1c(C)ccc1C,x,-6,x,x,-21,x,x
CCOC(=O)C1=C(COC(=O)CCNS(=O)(=O)c2ccc(NC(C)=O)cc2)NC(=O)NC1C (stereo unspecified),x,-3,x,x,-2,x,x
C/C=C(\CS(=O)(=O)c1ccccc1)S(=O)(=O)c1ccccc1,99,-2,-3.6*,101,-11,1,u
COc1ccc(C(=O)/C=C/C(=O)N(CC(=O)NCCC(C)C)Cc2cccs2)c(O)c1,97,120*,-6.1*,96,-4,-4,+
CSCCC(NC(=O)c1ccco1)C(=O)NNC(=O)c1n[nH]c(=O)c2ccccc12 (stereo unspecified),x,-2,x,x,2,x,x
O=C(CCl)N(Cc1ccccc1)c1ccccc1,97,-4,-5.3*,98,-8,-4,+
COCCSc1nnc(NC(=O)C(C)(C)C)s1,92,-4,-0.68,92,-1,-4,x
CC(O)(CC(=O)O)CC(=O)O,103,x,x,95,x,2,x
O=[N+]([O-])c1c(NCCCO)cc(SCc2ccco2)c2nonc12,106,11,-3.5*,101,0,4,+
SMILES,MEKK3 PB1 HTS,Beta2AR agonist,Dynein cargo inh,MEKK2 WT-MEK5,ATG4B inhibitor,MEKK2 mut-MEK5,Dynein inh conf
Cc1ccc(CNC(=O)COC(=O)CCC(=O)c2cccs2)cc1,96,-2,-0.71,92,-5,-8,x
O=C(COc1ccccc1Cl)Nc1cnn(Cc2ccccc2)c1,103,0,-0.72,106,10,11,x
COC(=O)c1cn(NC(=O)c2cc([N+](=O)[O-])ccc2F)c(=O)c2ccccc12,100,3,-3.9*,97,12,2,+
COc1ccc(C(=O)NCc2nnc(SCC(=O)Nc3ccccc3OC)o2)cc1,101,-3,x,103,0,1,x
Cc1[nH]c(=O)c(C#N)c(C)c1CCC(=O)Nc1cc(S(C)(=O)=O)ccc1Cl,99,-10,x,101,0,10,x
O=C(CCC(=O)Nc1ccc(Cl)cc1Cl)N/N=C/c1ccc([N+](=O)[O-])o1,104,x,-5.2*,96,-14,-1,+
O=C(/C=C/c1cccc([N+](=O)[O-])c1)NC(=S)Nc1ccccc1C(=O)O,91,x,-3.5*,90,x,-17,+
COC(=O)C(=C/C(C)=C/c1cccnc1)C(=O)OC,105,-5,-5.9*,92,0,3,+
Cc1cccc(N(Cc2ccccc2)C(=O)CCl)c1,104,10,-5.7*,97,2,-4,+
O=C(c1cccs1)n1nc(-c2ccccc2)nc1NCc1ccco1,99,3,-5.6*,104,-7,1,i
COCCNC(=O)CN1C(=O)NC2(CCCc3cc(OC)ccc32)C1=O (stereo unspecified),108,-4,x,109,-2,11,x
COc1ccc(NS(=O)(=O)c2ccc(C(=O)N3CCC(C)CC3)cc2)cc1,x,5,x,x,8,x,x
COc1ccc(C(=O)/C=C/C(=O)N(CC(=O)NC2CCCCC2)Cc2ccc(F)cc2)c(O)c1,102,123*,-4.5*,96,7,-2,+
COc1ccc(/C=N/NC(=O)c2nc(Cl)c(Cl)c(N)c2Cl)cc1COc1ccc(F)cc1F,102,27,-0.59,95,-9,-7,x
CC1=CC(=O)C(C(C)C)=CC1=NC(=O)c1ccc(C)cc1,77,21,-4.9*,76,-6,-10,u
CC(C)(C)C(=O)Cn1ncc(Cl)c(Cl)c1=O,109,7,-6.1*,100,2,-3,+
Nc1cc2c(cc1Cl)N(Cc1ccccc1)C(=O)CO2,x,-3,x,x,1,x,x
COC(CNC(=O)c1ccc2c3c(onc13)-c1ccccc1C2=O)OC,94,48*,-4.9*,87,-4,-9,+
Cn1c(=O)oc2cc(S(=O)(=O)Nc3ccc4c(c3)OCCO4)ccc21,97,-8,-4.3,100,-5,2,i
CN1CCN(Cc2nc3ccccc3c(=O)n2Cc2nc(-c3ccc([N+](=O)[O-])cc3)cs2)CC1,101,x,-3.7*,132,-12,40,i
Cc1c(-c2ccccc2)[n+](=O)c2c(n1[O-])CCCCC2,101,-1,-0.59,103,-10,-1,x
